In ChEMBL document CHEMBL1132439, “Selective A(3) adenosine receptor antagonists: water-soluble 3, 5-diacyl-1,2,4-trialkylpyridinium salts and their oxidative generation from dihydropyridine precursors” (J Med Chem, 1999):

Experiments:
Adenosine receptor A1 = biological target: T1, Adenosine receptor A1 (Rattus norvegicus, UniProt P25099); assay: (§1) Displacement of [3H]R-PIA from Adenosine A1 receptor of rat brain membranes; assay type: cell membranes, Membrane
T1 sequence (P25099 whole entry): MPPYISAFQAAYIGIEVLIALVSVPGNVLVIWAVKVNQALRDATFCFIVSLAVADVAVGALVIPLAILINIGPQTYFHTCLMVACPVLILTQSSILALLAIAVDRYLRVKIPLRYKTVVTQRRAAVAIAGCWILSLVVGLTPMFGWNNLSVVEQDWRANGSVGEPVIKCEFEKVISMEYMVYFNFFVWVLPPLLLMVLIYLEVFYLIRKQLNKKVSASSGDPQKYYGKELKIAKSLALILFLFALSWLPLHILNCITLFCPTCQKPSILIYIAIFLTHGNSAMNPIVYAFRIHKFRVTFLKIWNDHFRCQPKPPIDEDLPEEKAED
In short: (§2)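 Rat cerebral cortex membranes prepared with adenosine deaminase 3 units/mL, also present in a 30 min preincubation at 30 °C and during radioligand incubation. Nonspecific binding defined with 10 μM 2-chloroadenosine. Compounds dissolved in DMSO, diluted in buffer (≤1% DMSO). Filtration over GF/B filters.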

Adenosine receptor A2a = Adenosine receptor A2a (Rattus norvegicus, UniProt P30543); assay: Displacement of [3H]CGS-21680 from Adenosine A2A receptor of rat striatal membranes.; assay type: cell membranes, Membrane
In short: (§3)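 Rat striatal membranes prepared with adenosine deaminase 3 units/mL, also present in a 30 min preincubation at 30 °C and during radioligand incubation. Nonspecific binding defined with 20 μM 2-chloroadenosine. Compounds dissolved in DMSO, diluted in buffer (≤1% DMSO). Filtration over GF/B filters. IC50 from at least five competitor concentrations spanning 3 log units, converted to Ki by Cheng-Prusoff; n = 3–6, or % specific binding displaced at 10⁻⁴ M.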

[1] = biological target: T2, Adenosine receptor A1 (Rattus norvegicus) (UniProt P25099); assay: Displacement of [3H]R-PIA from Adenosine A1 receptor from rat brain membranes at 10^-4M; assay type: cell membranes; settings: Membrane; in short: as §2
T2 sequence (whole entry): T1 sequence (P25099 whole entry)

[2] = biological target: Adenosine receptor A2a (Rattus norvegicus) (UniProt P30543); assay: Displacement of [3H]CGS-21680 from Adenosine A2A receptor of rat striatal membranes at 10^-4M; assay type: cell membranes; settings: Membrane; in short: as §3
[3] = biological target: T2, Adenosine receptor A1 (Rattus norvegicus); assay: as §1; assay type: cell membranes; settings: Membrane; in short: as §2

Chain of Adenosine receptor A2a (P30543 whole entry): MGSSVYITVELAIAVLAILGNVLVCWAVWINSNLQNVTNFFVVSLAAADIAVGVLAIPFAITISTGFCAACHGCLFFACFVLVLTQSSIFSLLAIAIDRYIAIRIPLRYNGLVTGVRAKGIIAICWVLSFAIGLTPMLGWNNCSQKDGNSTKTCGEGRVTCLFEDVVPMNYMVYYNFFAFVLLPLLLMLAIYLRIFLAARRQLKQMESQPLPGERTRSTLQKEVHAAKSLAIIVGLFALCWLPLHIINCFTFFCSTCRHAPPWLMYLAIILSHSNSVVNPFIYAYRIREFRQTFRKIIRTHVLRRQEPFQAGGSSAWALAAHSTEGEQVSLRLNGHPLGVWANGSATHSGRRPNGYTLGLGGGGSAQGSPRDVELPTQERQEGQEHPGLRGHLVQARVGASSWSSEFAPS
Chain of Adenosine receptor A2a (Rattus norvegicus) (P30543 whole entry): as above

Structure (SMILES)	Ki (Adenosine receptor A1)	Ki (Adenosine receptor A2a)	Displacement [1]	Displacement [2]	Displacement [3]
CCOC(=O)c1c(CCN2C(=O)c3ccccc3C2=O)c(C(=O)SCC)c(CC)[n+](C)c1-c1ccccc1	1.53 µM	2.15 µM			
CCOC(=O)c1c(CC)c(C(=O)SCC)c(C2CCC2)[n+](C)c1-c1ccccc1	88 µM	33.2 µM			
CCCOC(=O)c1c(CC)c(C(=O)SCC)c(CC)[n+](C)c1-c1ccccc1		18.7 µM	< 10%		
CCOC(=O)c1c(CC)c(C(=O)SCC)c(C)[n+](C)c1-c1ccccc1		20.8 µM	22%		
CCCCc1c(C(=O)SCC)c(CC)c(C(=O)OCC)c(-c2ccccc2)[n+]1C	14.5 µM	6.02 µM			
CCC[n+]1c(CC)c(C(=O)SCC)c(CC)c(C(=O)OCC)c1-c1ccccc1	76.9 µM			28%	
CCCOC(=O)c1c(CCSC(C)=O)c(C(=O)SCC)c(CC)[n+](C)c1-c1ccccc1		53.2 µM	45%		
CCCOC(=O)c1c(CCC)c(C(=O)SCC)c(CCOCc2ccccc2)[n+](C)c1-c1ccccc1		11.9 µM			21%
CCSC(=O)c1c(CC)c(C(=O)OCCF)c(-c2ccccc2)[n+](C)c1CC		56.6 µM	30%		
CCCOC(=O)c1c(CCC)c(C(=O)SCC)c(CC)[n+](C)c1-c1ccccc1			< 10%	25%	
CCOC(=O)c1c(CC)c(C(=O)SCC)c(CC)[n+](C)c1C1CCCC1		7.72 µM			
CCCOC(=O)c1c(CCC)c(C(=O)SCCCF)c(CC)[n+](C)c1-c1ccccc1		7.37 µM	< 10%		
CCOC(=O)c1c(CC)c(C(=O)SCC)c(CC)[n+](C)c1-c1ccccc1	31.9 µM	11.6 µM			
CCOC(=O)c1c(CC)c(C(=O)SCC)c(CC)[n+](CC)c1-c1ccccc1				25%	
